# Legend:
# Assay type in all cases: functional
# [1] = tested on: Fonsecaea compacta; assay: Antifungal activity against Fonsecaea compacta
# In short: (§1)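 NCCLS broth serial dilution in RPMI 1640 buffered with 0.165 M MOPS. Compounds were dissolved in DMSO and serially diluted in medium. Strains came from ATCC or clinical isolates. The growth MIC for filamentous fungi was read at 7 d, taken as the lowest concentration giving ≥80% turbidity inhibition versus the growth control.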
# [2] = tested on: Trichophyton rubrum; assay: Antifungal activity against Trichophyton rubrum
# In short: (§2)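 Dermatophytes were tested by NCCLS serial dilution in RPMI 1640 with 0.165 M MOPS and incubated at 28 °C. Compounds were dissolved in DMSO and diluted in medium. Strains came from ATCC or clinical isolates. The MIC was read at 7 d as the lowest concentration reducing turbidity by ≥80% relative to the drug-free control.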
# [3] = tested on: Microsporum; assay: Antifungal activity against Microsporum gypseum; in short: as §2
# [4] = tested on: Aspergillus fumigatus; assay: Antifungal activity against Aspergillus fumigatus; in short: as §1
# [5] = tested on: Candida albicans; assay: Antifungal activity against Candida albicans after 24 hrs
# In short: (§3)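 Candida yeasts were tested by NCCLS microdilution in RPMI 1640 buffered with 0.165 M MOPS and incubated at 35 °C. Compounds were dissolved in DMSO and serially diluted in medium. Isolates came from ATCC or the clinic. The MIC was read at 24 h as the lowest concentration achieving ≥80% growth inhibition versus the control.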
# [6] = tested on: Candida parapsilosis; assay: Antifungal activity against Candida parapsilosis after 24 hrs; details: Lodderomyces parapsilosis; in short: as §3
# [7] = tested on: Cryptococcus neoformans; assay: Antifungal activity against Cryptococcus neoformans after 72 hrs
# In short: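 Cryptococcus neoformans was tested by NCCLS serial dilution in MOPS-buffered (0.165 M) RPMI 1640 at 35 °C. Compounds were dissolved in DMSO and diluted in medium. The MIC was read at 72 h as the lowest concentration giving turbidity inhibition of ≥80% relative to the growth control.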
Structure (SMILES),MIC [1] [µM],MIC [2] [µM],MIC [3] [µM],MIC [4] [µM],MIC [5] [µM],MIC [6] [µM],MIC [7] [µM]
CCCCCCCCCCN1CCc2cc(O)c(O)cc2C1,16,1,> 64,16,> 64,0.5,1
Oc1ccc2c(c1)CC(Nc1ccc(Cl)cc1)CC2 (configuration not stated),32,2,4,64,> 64,32,16
Oc1cccc2c1CC(Nc1ccc(Cl)cc1)CC2 (configuration not stated),64,8,8,> 64,16,32,32
CCCCNC1CCc2cccc(O)c2C1 (configuration not stated),> 64,> 64,64,> 64,> 64,> 64,> 64
CCCCCCCCNC1CCc2cccc(OC)c2C1 (configuration not stated),8,4,8,32,16,32,16
NC1CCc2c(O)cccc2C1 (configuration not stated),32,> 64,> 64,> 64,> 64,> 64,> 64
NC1CCc2cc(O)ccc2C1 (configuration not stated),32,> 64,> 64,> 64,> 64,> 64,> 64
NC1CCc2ccc(O)cc2C1 (configuration not stated),32,> 64,> 64,> 64,> 64,> 64,> 64
CCCCCCCCNC1CCc2cccc(O)c2C1 (configuration not stated),4,8,4,,2,8,8
COc1ccc2c(c1)CCC(N)C2 (configuration not stated),> 64,64,> 64,> 64,> 64,> 64,> 64
CCCCCCCCNC1CCc2c(O)cccc2C1 (configuration not stated),8,4,8,> 64,8,64,32
CCCCCCCCCNC1CCc2ccc(OC)cc2C1 (configuration not stated),2,0.0625,4,16,0.25,4,4
CCCCCCCCCNC1CCc2cccc(OC)c2C1 (configuration not stated),2,2,64,16,0.5,1,4
CCCCCCCCCNC1CCc2c(O)cccc2C1 (configuration not stated),4,4,8,64,1,32,8
CCCCCCCCCNC1CCc2cccc(O)c2C1 (configuration not stated),4,4,4,16,1,8,8
CCCCCCCCCCNC1CCc2cc(OC)ccc2C1 (configuration not stated),8,1,4,> 64,0.25,8,16
CCCCCCCCCCNC1CCc2ccc(O)cc2C1 (configuration not stated),2,0.25,4,32,1,4,1
CCCCCCCCCCCCNC1CCc2c(cccc2OC)C1 (configuration not stated),8,0.5,16,> 64,8,16,8
NC1CCc2cccc(O)c2C1 (configuration not stated),32,> 64,> 64,> 64,> 64,> 64,> 64
CCCCNC1CCc2c(cccc2OC)C1 (configuration not stated),> 64,64,> 64,> 64,> 64,> 64,> 64
CCCCNC1CCc2ccc(OC)cc2C1 (configuration not stated),4,4,64,> 64,64,64,> 64
CCCCCCCCCCCCNC1CCc2ccc(OC)cc2C1 (configuration not stated),8,2,2,16,2,1,1

Structure (SMILES),MIC [1] [µM],MIC [2] [µM],MIC [3] [µM],MIC [4] [µM],MIC [5] [µM],MIC [6] [µM],MIC [7] [µM]
CCCCCCCCCCCCNC1CCc2cccc(OC)c2C1 (configuration not stated),8,4,64,32,4,16,16
CCCCCCCCCCCCNC1CCc2cc(O)ccc2C1 (configuration not stated),4,2,8,> 64,1,8,2
CCCCNC1CCc2c(O)cccc2C1 (configuration not stated),64,64,> 64,> 64,> 64,> 64,> 64
CCCCNC1CCc2cc(O)ccc2C1 (configuration not stated),> 64,64,> 64,> 64,> 64,> 64,> 64
CCCCCCCCCCCCNC1CCc2cccc(O)c2C1 (configuration not stated),8,4,> 64,32,16,32,32
COc1cccc2c1CC(Nc1ccc(Cl)cc1)CC2 (configuration not stated),> 64,> 64,32,> 64,> 64,> 64,> 64
CCCCCCCCCCNC1CCc2cccc(OC)c2C1 (configuration not stated),1,1,2,16,0.25,2,1
CCCCCCCCCCCCNC1CCc2ccc(O)cc2C1 (configuration not stated),32,1,4,> 64,16,> 64,32
CCCCCCCCNC1CCc2c(cccc2OC)C1 (configuration not stated),4,8,> 64,16,8,16,16
CCCCCCCCNC1CCc2ccc(OC)cc2C1 (configuration not stated),4,4,8,64,1,32,16
CCCCNC1CCc2cccc(OC)c2C1 (configuration not stated),0.25,16,32,64,> 64,> 64,> 64
Oc1ccc2c(c1)CCC(Nc1ccc(Cl)cc1)C2 (configuration not stated),32,0.25,4,64,> 64,32,16
COc1cccc2c1CCC(N)C2 (configuration not stated),64,8,> 64,> 64,> 64,> 64,> 64
COc1cccc2c1CC(N)CC2 (configuration not stated),> 64,64,> 64,> 64,> 64,> 64,> 64
CCCCCCCCCCCCNC1CCc2cc(OC)ccc2C1 (configuration not stated),64,4,> 64,> 64,4,32,4
CCCCCCCCCCCCNC1CCc2c(O)cccc2C1 (configuration not stated),> 64,32,2,> 64,4,> 64,> 64
CCCCNC1CCc2cc(OC)ccc2C1 (configuration not stated),> 64,64,> 64,> 64,64,> 64,64
CCCCNC1CCc2ccc(O)cc2C1 (configuration not stated),64,> 64,64,> 64,> 64,> 64,> 64
CCCCCCCCNC1CCc2ccc(O)cc2C1 (configuration not stated),8,8,4,> 64,4,32,16
CCCCCCCCCNC1CCc2ccc(O)cc2C1 (configuration not stated),8,4,8,64,1,16,8
Oc1cccc2c1CCC(Nc1ccc(Cl)cc1)C2 (configuration not stated),16,2,0.5,64,2,8,8
COc1ccc2c(c1)CC(N)CC2 (configuration not stated),> 64,64,> 64,> 64,> 64,> 64,> 64

# From ChEMBL document CHEMBL1137547, “Synthesis and antifungal activities of novel 2-aminotetralin derivatives” (2007)
